Test results: ChEMBL document CHEMBL1649147, “Antistaphylococcal activity of dihydrophthalazine antifolates, a family of novel antibacterial drugs” (2009)
Values after ≈ are worked out from the molar mass of the structure shown.

Tests used:
[1] = system: Staphylococcus epidermidis; assay: Antibacterial activity against methicillin-susceptible coagulase-negative Staphylococcus epidermidis 051 after 9 passages by agar dilution method; type: functional
Method in brief: (§1)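 Daily serial passage for up to 50 days at 35°C for 24 h in 1 ml MHB. […] Each transfer used 10 µl from the tube nearest the MIC (1–2 dilutions below) with the same turbidity as the drug-free control. […] MICs were measured by agar dilution, with changes given as log2 steps.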

[2] = system: Staphylococcus epidermidis; assay: Antibacterial activity against methicillin-susceptible coagulase-negative Staphylococcus epidermidis 057 after 9 passages by agar dilution method; type: functional; method in brief: as §1
[3] = system: Staphylococcus epidermidis; assay: Antibacterial activity against methicillin-resistant coagulase-negative Staphylococcus epidermidis 197 after 12 passages by agar dilution method; type: functional; method in brief: as §1
[4] = system: Staphylococcus epidermidis; assay: Antibacterial activity against methicillin-resistant, vancomycin-intermediate coagulase-negative Staphylococcus epidermidis 225 after 11 passages by agar dilution method; type: functional; method in brief: as §1
[5] = system: Staphylococcus epidermidis; assay: Antibacterial activity against methicillin-resistant, Linezolid non-susceptible coagulase-negative Staphylococcus epidermidis 345 after 9 passages by agar dilution method; type: functional; method in brief: as §1
Staphylococcus aureus [6] = assay: Antibacterial activity against methicillin-susceptible Staphylococcus aureus by agar dilution method; type: functional
Method in brief: (§2)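 Agar dilution on Mueller-Hinton agar per CLSI guidelines. S. aureus ATCC 29213 and E. faecalis ATCC 29212 were run with each set, and test MICs were accepted only when the control strains fell within acceptable ranges.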

Staphylococcus aureus [7] = assay: Antibacterial activity against methicillin-resistant Staphylococcus aureus by agar dilution method; type: functional; method in brief: as §2
Staphylococcus aureus [8] = assay: Antibacterial activity against Tmp-susceptible Staphylococcus aureus by agar dilution method; type: functional
Method in brief: (§3)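 MICs by agar dilution on Mueller-Hinton agar following CLSI guidelines. S. aureus ATCC 29213 and E. faecalis ATCC 29212 were run as quality controls with each set, and test-strain MICs were kept only if control MICs fell within acceptable ranges.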

Staphylococcus aureus [9] = assay: Antibacterial activity against Tmp-resistant Staphylococcus aureus by agar dilution method; type: functional; method in brief: as §3
Staphylococcus aureus [10] = assay: Antibacterial activity against Tmp-susceptible coagulase-negative Staphylococcus aureus by agar dilution method; type: functional; method in brief: as §3
Staphylococcus aureus [11] = assay: Antibacterial activity against methicillin-susceptible Staphylococcus aureus ATCC 29213 by broth macrodilution method; type: functional; details: ATCC29213
Staphylococcus aureus [12] = assay: Antibacterial activity against methicillin-susceptible Staphylococcus aureus 505 by broth macrodilution method; type: functional
Staphylococcus aureus [13] = assay: Antibacterial activity against methicillin-resistant Staphylococcus aureus ATCC 43300 by broth macrodilution method; type: functional; details: ATCC43300
Staphylococcus aureus [14] = assay: Antibacterial activity against methicillin-resistant Staphylococcus aureus 145 by broth macrodilution method; type: functional
Staphylococcus aureus [15] = assay: Antibacterial activity against methicillin-resistant Staphylococcus aureus 507 by broth macrodilution method; type: functional
Staphylococcus aureus [16] = assay: Antibacterial activity against vancomycin-resistant Staphylococcus aureus VRS1 by broth macrodilution method; type: functional
Method in brief: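 Michigan VRSA strain, one of 12 staphylococci later used in time-kill studies. MIC was determined by broth macrodilution and reported in μg/ml.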

[17] = system: Staphylococcus epidermidis; assay: Antibacterial activity against methicillin-susceptible coagulase-negative Staphylococcus epidermidis 051 by broth macrodilution method; type: functional
[18] = system: Staphylococcus epidermidis; assay: Antibacterial activity against methicillin-susceptible coagulase-negative Staphylococcus epidermidis 057 by broth macrodilution method; type: functional
[19] = system: Staphylococcus epidermidis; assay: Antibacterial activity against methicillin-resistant coagulase-negative Staphylococcus epidermidis 074 by broth macrodilution method; type: functional
[20] = system: Staphylococcus epidermidis; assay: Antibacterial activity against methicillin-resistant coagulase-negative Staphylococcus epidermidis 197 by broth macrodilution method; type: functional
[21] = system: Staphylococcus epidermidis; assay: Antibacterial activity against methicillin-resistant coagulase-negative Staphylococcus epidermidis 225 by broth macrodilution method; type: functional
[22] = system: Staphylococcus epidermidis; assay: Antibacterial activity against methicillin-resistant coagulase-negative Staphylococcus epidermidis 345 by broth macrodilution method; type: functional
Staphylococcus aureus [23] = assay: Antibacterial activity against methicillin-susceptible Staphylococcus aureus ATCC 29213 after 9 passages by agar dilution method; type: functional; details: ATCC29213; method in brief: as §1
Staphylococcus aureus [24] = assay: Antibacterial activity against methicillin-susceptible, vancomycin-intermediate Staphylococcus aureus 505 by broth macrodilution method; type: functional
Staphylococcus aureus [25] = assay: Antibacterial activity against methicillin-susceptible, vancomycin-intermediate Staphylococcus aureus 505 after 9 passages by agar dilution method; type: functional; method in brief: as §1
Staphylococcus aureus [26] = assay: Antibacterial activity against methicillin-resistant Staphylococcus aureus ATCC 43300 after 9 passages by agar dilution method; type: functional; details: ATCC43300
Method in brief: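 Serial passage under drug. Inoculum was ~1 × 10^6 CFU/ml from overnight MHA growth, in 1 ml MHB at 35°C for 24 h. Drug ranged from 4 log2 steps above to 3 log2 steps below the MIC. […] MIC change is given as log2 steps.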

Staphylococcus aureus [27] = assay: Antibacterial activity against methicillin-resistant Staphylococcus aureus 145 after 10 passages by agar dilution method; type: functional
Staphylococcus aureus [28] = assay: Antibacterial activity against methicillin-resistant and vancomycin-resistant Staphylococcus aureus VRS1 by agar dilution method; type: functional; method in brief: as §2
[29] = system: Staphylococcus epidermidis; assay: Antibacterial activity against methicillin-resistant, Linezolid non-susceptible coagulase-negative Staphylococcus epidermidis 345 by agar dilution method; type: functional
[30] = system: Staphylococcus epidermidis; assay: Antibacterial activity against methicillin-resistant, vancomycin-intermediate coagulase-negative Staphylococcus epidermidis 225 by agar dilution method; type: functional; method in brief: as §2
[31] = system: coagulase-negative staphylococci; assay: Antibacterial activity against Tmp-resistant coagulase-negative staphylococci by agar dilution method
[32] = system: coagulase-negative staphylococci; assay: Antibacterial activity against Tmp-susceptible coagulase-negative staphylococci by agar dilution method
[33] = system: coagulase-negative staphylococci; assay: Antibacterial activity against methicillin-resistant coagulase-negative staphylococci by agar dilution method
[34] = system: coagulase-negative staphylococci; assay: Antibacterial activity against methicillin-susceptible coagulase-negative staphylococci by agar dilution method
[35] = system: Staphylococcus epidermidis; assay: Antibacterial activity against methicillin-resistant coagulase-negative Staphylococcus epidermidis 197 after 50 passages by agar dilution method; type: functional
Method in brief: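 Daily serial passage for up to 50 days at 35°C for 24 h in 1 ml MHB. Each transfer used 10 µl from the tube nearest the MIC (1–2 dilutions below) with the same turbidity as the drug-free control. MICs were measured by agar dilution, with changes given as log2 steps.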

Staphylococcus aureus [36] = assay: microbe, parasite or virus in culture; details: ATCC29213
Staphylococcus aureus [37] = assay: microbe, parasite or virus in culture; details: 505
Staphylococcus aureus [38] = assay: microbe, parasite or virus in culture; details: ATCC43300

CO[C@H]1/C=C/O[C@@]2(C)Oc3c(C)c(O)c4c(O)c(c(/C=N/N5CCN(C)CC5)c(O)c4c3C2=O)NC(=O)/C(C)=C\C=C\[C@H](C)[C@H](O)[C@@H](C)[C@@H](O)[C@@H](C)[C@H](OC(C)=O)[C@@H]1C [RIFAMPIN] gave an MIC [1] of over 128 µg/mL, an MIC [2] of over 128 µg/mL and an MIC [3] of over 128 µg/mL. The MIC [4] was over 128 µg/mL, the MIC [5] was over 128 µg/mL and the MIC50 (Staphylococcus aureus [6]) was 0.008 µg/mL (≈ 0.00972 µM). For the same compound, the MIC90 (Staphylococcus aureus [6]) was 0.016 µg/mL (≈ 0.0194 µM), the MIC50 (Staphylococcus aureus [7]) was 0.016 µg/mL (≈ 0.0194 µM) and the MIC90 (Staphylococcus aureus [7]) was 0.016 µg/mL (≈ 0.0194 µM). For the same compound, the MIC50 (Staphylococcus aureus [8]) was 0.016 µg/mL (≈ 0.0194 µM), the MIC90 (Staphylococcus aureus [8]) was 0.016 µg/mL (≈ 0.0194 µM) and the MIC50 (Staphylococcus aureus [9]) was 0.008 µg/mL (≈ 0.00972 µM). The MIC90 (Staphylococcus aureus [9]) was over 16 µg/mL, the MIC (Staphylococcus aureus [10]) was at most 0.004 µg/mL and the MIC (Staphylococcus aureus [11]) was 0.008 µg/mL (≈ 0.00972 µM). The MIC (Staphylococcus aureus [12]) was 0.03 µg/mL (≈ 0.0365 µM), the MIC (Staphylococcus aureus [13]) was 0.004 µg/mL (≈ 0.00486 µM) and the MIC (Staphylococcus aureus [14]) was 0.008 µg/mL (≈ 0.00972 µM). For the same compound, the MIC (Staphylococcus aureus [15]) was 4 µg/mL (≈ 4.86 µM), the MIC (Staphylococcus aureus [16]) was over 128 µg/mL and the MIC [17] was 0.016 µg/mL (≈ 0.0194 µM). It also gave an MIC [18] of 0.03 µg/mL (≈ 0.0365 µM), an MIC [19] of 0.03 µg/mL (≈ 0.0365 µM) and an MIC [20] of 0.03 µg/mL (≈ 0.0365 µM). The MIC [21] was 0.03 µg/mL (≈ 0.0365 µM), the MIC [22] was 0.016 µg/mL (≈ 0.0194 µM) and the MIC (Staphylococcus aureus [23]) was over 128 µg/mL. It also gave an MIC (Staphylococcus aureus [24]) of 0.016 µg/mL (≈ 0.0194 µM), an MIC (Staphylococcus aureus [25]) of over 128 µg/mL and an MIC (Staphylococcus aureus [26]) of over 128 µg/mL. It also gave an MIC (Staphylococcus aureus [27]) of over 128 µg/mL, an MIC (Staphylococcus aureus [28]) of over 32 µg/mL and an MIC [29] of 0.008 µg/mL (≈ 0.00972 µM). For the same compound, the MIC [30] was 0.016 µg/mL (≈ 0.0194 µM), the MIC50 [31] was 0.008 µg/mL (≈ 0.00972 µM) and the MIC90 [31] was over 16 µg/mL. The MIC50 [32] was 0.008 µg/mL (≈ 0.00972 µM), the MIC90 [32] was 0.016 µg/mL (≈ 0.0194 µM) and the MIC50 [33] was 0.008 µg/mL (≈ 0.00972 µM). The MIC90 [33] was 2 µg/mL (≈ 2.43 µM), the MIC [34] was at most 0.004 µg/mL and the MIC90 [34] was 0.016 µg/mL (≈ 0.0194 µM).

COc1cc(Cc2cnc(N)nc2N)cc(OC)c1OC [TRIMETHOPRIM] was tested, and the MIC [35] was 64 µg/mL (≈ 220 µM), the MIC50 (Staphylococcus aureus [6]) was 0.5 µg/mL (≈ 1.72 µM) and the MIC90 (Staphylococcus aureus [6]) was over 128 µg/mL. For the same compound, the MIC (Staphylococcus aureus [7]) was at most 0.008 µg/mL, the MIC50 (Staphylococcus aureus [7]) was 0.5 µg/mL (≈ 1.72 µM) and the MIC50 (Staphylococcus aureus [8]) was 0.5 µg/mL (≈ 1.72 µM). The MIC90 (Staphylococcus aureus [8]) was 0.5 µg/mL (≈ 1.72 µM), the MIC (Staphylococcus aureus [9]) was 32 µg/mL (≈ 110 µM) and the MIC50 (Staphylococcus aureus [9]) was over 128 µg/mL. For the same compound, the MIC (Staphylococcus aureus [10]) was 0.03 µg/mL (≈ 0.103 µM), the MIC (Staphylococcus aureus [11]) was 1 µg/mL (≈ 3.44 µM) and the MIC (Staphylococcus aureus [12]) was 1 µg/mL (≈ 3.44 µM). It also gave an MIC (Staphylococcus aureus [13]) of 1 µg/mL (≈ 3.44 µM), an MIC (Staphylococcus aureus [14]) of over 128 µg/mL and an MIC (Staphylococcus aureus [15]) of 128 µg/mL (≈ 441 µM). For the same compound, the MIC (Staphylococcus aureus [16]) was over 128 µg/mL, the MIC [17] was 128 µg/mL (≈ 441 µM) and the MIC [18] was 128 µg/mL (≈ 441 µM). It also gave an MIC [19] of 4 µg/mL (≈ 13.8 µM), an MIC [20] of 0.5 µg/mL (≈ 1.72 µM) and an MIC [21] of over 128 µg/mL. For the same compound, the MIC [22] was over 128 µg/mL, the MIC (Staphylococcus aureus [24]) was 1 µg/mL (≈ 3.44 µM) and the MIC (Staphylococcus aureus [28]) was over 128 µg/mL. The MIC [29] was over 128 µg/mL, the MIC [30] was over 128 µg/mL and the MIC (Staphylococcus aureus [36]) was over 128 µg/mL. The MIC (Staphylococcus aureus [37]) was over 128 µg/mL, the MIC (Staphylococcus aureus [38]) was over 128 µg/mL and the MIC50 [31] was over 128 µg/mL. It also gave an MIC50 [32] of 0.25 µg/mL (≈ 0.861 µM), an MIC90 [32] of 2 µg/mL (≈ 6.89 µM) and an MIC50 [33] of 128 µg/mL (≈ 441 µM). It also gave an MIC90 [34] of 64 µg/mL (≈ 220 µM).
